Data as given in ChEMBL document CHEMBL3085721, “Nonhydrolyzable ATP analogues as selective inhibitors of human NPP1: a combined computational/experimental study” (J Med Chem, 2013).
Activity calls are given as the source filed them. The calls are words filed in the database; no cut-off is given here.

Experiments:
[1] = target: T1, Ectonucleotide pyrophosphatase/phosphodiesterase family member 3 (Homo sapiens) (UniProt O14638); assay: Inhibition of NPP3 in human HTB-85 cells assessed as production of p-nitrophenol using pnp-TMP at 100 uM measured after 20 mins by spectrophotometry; assay type: cell-based
T1 sequence (whole entry): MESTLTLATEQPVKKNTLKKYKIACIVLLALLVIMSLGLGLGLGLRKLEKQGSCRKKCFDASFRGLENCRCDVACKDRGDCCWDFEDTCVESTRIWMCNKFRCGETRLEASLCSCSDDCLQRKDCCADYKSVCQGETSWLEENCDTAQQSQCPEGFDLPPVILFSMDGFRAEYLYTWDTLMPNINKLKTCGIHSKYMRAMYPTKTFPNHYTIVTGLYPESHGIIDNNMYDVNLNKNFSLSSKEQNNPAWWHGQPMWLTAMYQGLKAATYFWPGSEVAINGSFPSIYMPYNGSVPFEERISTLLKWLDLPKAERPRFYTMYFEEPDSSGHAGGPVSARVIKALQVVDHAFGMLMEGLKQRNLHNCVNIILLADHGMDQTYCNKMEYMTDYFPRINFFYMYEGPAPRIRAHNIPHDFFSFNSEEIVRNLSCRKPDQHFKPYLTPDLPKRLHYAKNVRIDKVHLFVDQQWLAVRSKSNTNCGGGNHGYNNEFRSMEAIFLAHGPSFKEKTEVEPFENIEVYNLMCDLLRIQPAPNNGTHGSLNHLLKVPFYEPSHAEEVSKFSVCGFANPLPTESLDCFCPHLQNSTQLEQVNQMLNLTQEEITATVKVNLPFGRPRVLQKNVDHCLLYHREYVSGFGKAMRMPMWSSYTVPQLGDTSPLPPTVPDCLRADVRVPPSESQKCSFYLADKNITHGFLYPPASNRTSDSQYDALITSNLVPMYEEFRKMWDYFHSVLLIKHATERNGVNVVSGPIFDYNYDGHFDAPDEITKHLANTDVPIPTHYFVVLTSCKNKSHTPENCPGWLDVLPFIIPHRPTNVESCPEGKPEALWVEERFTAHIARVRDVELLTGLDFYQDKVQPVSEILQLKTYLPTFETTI
Summary of the method: (§1)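 Intact osteocarcinoma HTB85 (SaOS-2) cells in 24-well plates, 0.5 mL incubation mixture, analogue and pnp-TMP each at 100 μM. After 20 min an aliquot was read for p-nitrophenol at 410 nm. Substrate alone set as 100%. Mean ± SD of three experiments in triplicate.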

[2] = target: T2, Ectonucleotide pyrophosphatase/phosphodiesterase family member 1 (Homo sapiens) (UniProt P22413); assay: Competitive inhibition of human NPP1 expressed in COS7 cells assessed as production of p-nitrophenol using pnp-TMP as the substrate preincubated at 25 to 100 uM for 3 mins before substrate addition measured after 15 mins by Dixon/Cornish Bowden method; assay type: cell-based; conditions: COS-7
T2 sequence (whole entry): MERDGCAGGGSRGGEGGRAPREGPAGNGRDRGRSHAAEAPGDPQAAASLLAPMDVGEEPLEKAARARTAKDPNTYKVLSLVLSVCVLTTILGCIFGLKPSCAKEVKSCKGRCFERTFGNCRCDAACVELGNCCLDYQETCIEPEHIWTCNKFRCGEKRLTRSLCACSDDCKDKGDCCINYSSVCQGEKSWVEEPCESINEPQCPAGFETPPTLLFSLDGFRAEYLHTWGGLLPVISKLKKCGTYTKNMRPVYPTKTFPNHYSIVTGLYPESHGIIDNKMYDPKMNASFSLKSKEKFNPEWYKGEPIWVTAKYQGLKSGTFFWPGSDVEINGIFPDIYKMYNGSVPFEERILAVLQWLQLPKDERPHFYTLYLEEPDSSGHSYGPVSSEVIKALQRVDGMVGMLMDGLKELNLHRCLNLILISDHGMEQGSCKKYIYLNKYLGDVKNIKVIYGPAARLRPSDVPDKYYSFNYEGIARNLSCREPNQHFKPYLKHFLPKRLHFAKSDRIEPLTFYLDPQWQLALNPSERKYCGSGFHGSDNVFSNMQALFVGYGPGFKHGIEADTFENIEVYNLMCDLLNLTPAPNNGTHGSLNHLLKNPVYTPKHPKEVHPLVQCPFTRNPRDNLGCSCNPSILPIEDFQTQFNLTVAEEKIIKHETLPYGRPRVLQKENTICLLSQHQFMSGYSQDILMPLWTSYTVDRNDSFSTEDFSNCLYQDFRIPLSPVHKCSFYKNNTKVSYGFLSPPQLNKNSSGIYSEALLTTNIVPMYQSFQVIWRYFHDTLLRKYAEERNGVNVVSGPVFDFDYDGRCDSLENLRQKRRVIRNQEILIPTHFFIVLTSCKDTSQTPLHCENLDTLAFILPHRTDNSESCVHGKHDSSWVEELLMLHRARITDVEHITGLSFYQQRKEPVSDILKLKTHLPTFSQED
Summary of the method: (§2)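 Crude protein extract from COS-7 cells transiently transfected with human NPP1 (sonicated, debris cleared at 300g), preincubated 3 min at 37 °C with inhibitor (0, 25, 50, 100 μM) in 1 mM CaCl2, 140 mM NaCl, 5 mM KCl, 50 mM Tris pH 8.5. pnp-TMP (25, 50, 100 μM) added; p-nitrophenol read at 410 nm after 15 min. Ki,app and inhibition type from Dixon and Cornish-Bowden plots, three independent experiments.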

[3] = target: T2, Ectonucleotide pyrophosphatase/phosphodiesterase family member 1 (Homo sapiens); assay: Inhibition of human NPP1 expressed in COS7 cells assessed as production of p-nitrophenol using pnp-TMP as the substrate preincubated at 100 uM for 3 mins before substrate addition measured after 15 mins […]; assay type: cell-based; conditions: COS-7
Summary of the method: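 Crude extracts of COS-7 cells transiently transfected with human NPP1 or NPP3, preincubated 3 min at 37 °C in 1 mM CaCl2, 140 mM NaCl, 5 mM KCl, 50 mM Tris pH 8.5 with analogue at 100 μM. Reaction started with 100 μM pnp-TMP; p-nitrophenol at 410 nm after 15 min. Activity without analogue set as 100%. Mean ± SD of 3−6 experiments in triplicate.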

[4] = target: T3, Ectonucleotide pyrophosphatase/phosphodiesterase family member 1 (Homo sapiens, UniProt P22413); assay: Mixed type inhibition of human NPP1 expressed in COS7 cells assessed as production of p-nitrophenol using pnp-TMP as the substrate preincubated for 3 mins before substrate addition measured after 15 mins by Dixon/Cornish Bowden method; assay type: cell-based, COS-7; conditions: read-out: Ki(app); summary of the method: as §2
T3 sequence (P22413 whole entry): T2 sequence (whole entry)

[5] = target: T2, Ectonucleotide pyrophosphatase/phosphodiesterase family member 1 (Homo sapiens); assay: Inhibition of NPP1 in human HTB-85 cells assessed as production of p-nitrophenol using pnp-TMP at 100 uM measured after 20 mins by spectrophotometry; assay type: cell-based; summary of the method: as §1
[6] = target: T4, Ectonucleoside triphosphate diphosphohydrolase 1 (Homo sapiens) (UniProt P49961); assay: Inhibition of human NTPDase1 assessed as amount of inorganic phosphate released using ATP as the substrate preincubated at 100 uM for 3 mins before substrate addition after 15 mins by malachite green reagent method
T4 sequence (whole entry): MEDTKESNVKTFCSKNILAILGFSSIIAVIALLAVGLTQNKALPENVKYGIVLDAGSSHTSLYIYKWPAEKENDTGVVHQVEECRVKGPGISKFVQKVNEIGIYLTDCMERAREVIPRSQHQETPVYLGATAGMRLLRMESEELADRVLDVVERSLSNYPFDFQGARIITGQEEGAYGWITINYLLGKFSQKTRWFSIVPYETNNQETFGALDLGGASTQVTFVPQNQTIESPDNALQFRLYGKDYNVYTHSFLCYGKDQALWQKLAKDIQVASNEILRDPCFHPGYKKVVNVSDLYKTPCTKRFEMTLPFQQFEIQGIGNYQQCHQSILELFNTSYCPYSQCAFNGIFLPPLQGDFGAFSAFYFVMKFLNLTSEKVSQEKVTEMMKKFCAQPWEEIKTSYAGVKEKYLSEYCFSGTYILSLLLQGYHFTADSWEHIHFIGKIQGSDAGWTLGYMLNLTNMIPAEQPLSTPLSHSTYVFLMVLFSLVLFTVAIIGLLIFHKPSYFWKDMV
Summary of the method: (§3)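 Crude extracts of COS-7 cells transiently transfected with human NTPDase1, -2, -3 or -8, preincubated 3 min at 37 °C in Tris-Ringer medium pH 7.4 with analogue (final 100 μM). Started with 100 μM ATP, stopped after 15 min with malachite green; released Pi read at 630 nm. ATP alone set as 100%. Mean ± SD of 3−6 experiments in triplicate.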

[7] = target: T5, Ectonucleoside triphosphate diphosphohydrolase 3 (Homo sapiens) (UniProt O75355); assay: Inhibition of human NTPDase3 assessed as amount of inorganic phosphate released using ATP as the substrate preincubated at 100 uM for 3 mins before substrate addition after 15 mins by malachite green reagent method; summary of the method: as §3
T5 sequence (whole entry): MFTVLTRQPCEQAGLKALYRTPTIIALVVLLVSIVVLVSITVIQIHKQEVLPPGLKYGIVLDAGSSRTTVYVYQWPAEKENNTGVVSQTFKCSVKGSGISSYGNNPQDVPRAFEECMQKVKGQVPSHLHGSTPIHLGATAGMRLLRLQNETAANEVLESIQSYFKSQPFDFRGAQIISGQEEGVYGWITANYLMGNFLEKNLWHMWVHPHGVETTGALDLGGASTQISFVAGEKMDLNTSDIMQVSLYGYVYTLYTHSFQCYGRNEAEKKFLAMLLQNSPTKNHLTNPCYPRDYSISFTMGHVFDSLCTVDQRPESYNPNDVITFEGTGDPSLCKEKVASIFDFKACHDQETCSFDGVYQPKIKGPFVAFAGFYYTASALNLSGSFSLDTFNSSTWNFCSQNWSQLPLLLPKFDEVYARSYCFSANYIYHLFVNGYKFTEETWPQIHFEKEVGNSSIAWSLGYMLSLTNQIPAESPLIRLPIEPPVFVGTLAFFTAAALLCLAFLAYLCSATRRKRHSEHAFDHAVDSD

[8] = target: T6, Ectonucleoside triphosphate diphosphohydrolase 8 (Homo sapiens) (UniProt Q5MY95); assay: Inhibition of human NTPDase8 assessed as amount of inorganic phosphate released using ATP as the substrate preincubated at 100 uM for 3 mins before substrate addition after 15 mins by malachite green reagent method; summary of the method: as §3
T6 sequence (whole entry): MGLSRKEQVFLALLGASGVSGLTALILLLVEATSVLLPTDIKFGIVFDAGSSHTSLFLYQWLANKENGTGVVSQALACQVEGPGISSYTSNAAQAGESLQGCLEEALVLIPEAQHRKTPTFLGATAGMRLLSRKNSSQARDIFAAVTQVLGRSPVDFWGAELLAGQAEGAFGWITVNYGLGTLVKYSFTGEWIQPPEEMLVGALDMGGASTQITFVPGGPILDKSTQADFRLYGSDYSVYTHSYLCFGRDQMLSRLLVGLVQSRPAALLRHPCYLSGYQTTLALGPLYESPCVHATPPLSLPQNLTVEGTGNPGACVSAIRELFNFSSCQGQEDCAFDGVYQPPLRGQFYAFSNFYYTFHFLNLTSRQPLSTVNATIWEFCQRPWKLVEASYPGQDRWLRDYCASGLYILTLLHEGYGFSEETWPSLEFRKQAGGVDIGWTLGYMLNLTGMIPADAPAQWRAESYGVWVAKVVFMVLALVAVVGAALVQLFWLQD

[9] = target: T7, Ectonucleoside triphosphate diphosphohydrolase 2 (Homo sapiens) (UniProt Q9Y5L3); assay: Inhibition of human NTPDase2 assessed as amount of inorganic phosphate released using ATP as the substrate preincubated at 100 uM for 3 mins before substrate addition after 15 mins by malachite green reagent method; summary of the method: as §3
T7 sequence (whole entry): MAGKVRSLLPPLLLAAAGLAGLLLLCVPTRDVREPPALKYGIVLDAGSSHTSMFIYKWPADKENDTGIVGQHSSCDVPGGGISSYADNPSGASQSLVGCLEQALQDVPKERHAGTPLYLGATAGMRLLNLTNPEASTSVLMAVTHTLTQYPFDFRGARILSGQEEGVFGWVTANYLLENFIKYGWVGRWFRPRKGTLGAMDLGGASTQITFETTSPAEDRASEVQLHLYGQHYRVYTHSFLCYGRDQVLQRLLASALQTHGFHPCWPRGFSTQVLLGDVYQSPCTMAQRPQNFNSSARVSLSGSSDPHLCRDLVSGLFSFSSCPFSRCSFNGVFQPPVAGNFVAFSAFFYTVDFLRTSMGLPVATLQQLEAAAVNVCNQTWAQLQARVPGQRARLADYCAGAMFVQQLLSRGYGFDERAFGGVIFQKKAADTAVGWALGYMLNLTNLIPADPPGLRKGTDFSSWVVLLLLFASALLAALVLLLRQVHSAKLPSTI

Row | inhibition [1] | inhibition [2] | inhibition [3] | Ki [4] | inhibition [5] | inhibition [6] | inhibition [7] | inhibition [8] | inhibition [9] | Compound
1 | 41% | Active | 90% | 37 µM | 41% |  |  |  |  | CSc1nc(N)c2ncn([C@@H]3O[C@H](COP(=O)(O)OP(=O)(O)C(F)(F)P(=O)(O)O)[C@@H](O)[C@H]3O)c2n1
2 |  |  | 80% |  |  | < 18% | < 18% | < 18% | < 18% | B[P@@](=O)(OC[C@H]1O[C@@H](n2cnc3c(N)nc(SC)nc32)[C@H](O)[C@@H]1O)OP(=O)(O)CP(=O)(O)O
3 | 41% |  | 90% |  | 41% |  | 50% | 30% |  | B[P@](=O)(OC[C@H]1O[C@@H](n2cnc3c(N)nc(SC)nc32)[C@H](O)[C@@H]1O)OP(=O)(O)C(F)(F)P(=O)(O)O
4 | 41% |  | 90% |  | 41% |  |  |  |  | B[P@](=O)(OC[C@H]1O[C@@H](n2cnc3c(N)nc(SC)nc32)[C@H](O)[C@@H]1O)OP(=O)(O)C(Cl)(Cl)P(=O)(O)O
5 | 41% | Active | 90% | 28 µM | 41% |  |  |  |  | B[P@](=O)(OC[C@H]1O[C@@H](n2cnc3c(N)ncnc32)[C@H](O)[C@@H]1O)OP(=O)(O)C(Cl)(Cl)P(=O)(O)O
6 |  |  | 66% |  |  | < 18% | < 18% | < 18% | < 18% | CSc1nc(N)c2ncn([C@@H]3O[C@H](COP(=O)(O)OP(=O)(O)CP(=O)(O)O)[C@@H](O)[C@H]3O)c2n1
7 | 90% |  | 90% |  | 90% | 50% | 50% |  |  | B[P@@](=O)(OC[C@H]1O[C@@H](n2cnc3c(N)nc(SC)nc32)[C@H](O)[C@@H]1O)OP(=O)(O)C(Cl)(Cl)P(=O)(O)O
